Article PMC3951241 (Journal of medicinal chemistry, 2013)
Where two headings read alike, the source gives them in different places.

Tests used:
[1] = target: rat wild type α1β2γ2L GABAA receptors (Rattus norvegicus, UniProt P62813+P63138); assay: Single-channel recordings in HEK 293 cells; format: cell-based; conditions: 50 μM GABA + 20 μM compound; for OT long, mean duration of the longest-lived intracluster open time component: 4-7 patches
Summary of the method: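 Single-channel currents from the rat wild-type α1β2γ2L GABAA receptor, activated by 50 μM GABA alone (control) or with 20 μM test compound; 4-7 patches per condition. Intracluster open-time histograms were fitted to sums of two or three exponentials, and closed-time histograms to three. Mean duration and fraction of the longest open component, and fraction of the longest closed component, were analysed statistically.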

mice [2] = assay: Anesthesia; format: in vivo, mouse; conditions: tail vein injection
Summary of the method: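 Mice received test compound by tail vein injection, dissolved in 22.5% aqueous 2-(hydroxypropyl)-β-cyclodextrin. Lower doses were made by serial dilution of the 8 mg/kg stock solution with 0.9% saline. Anesthesia was scored as loss of righting reflex (LRR), and LRR duration was recorded at each dose.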

[3] = system: picrotoxin binding site on the heterogeneous GABAA receptors found in rat brain membranes; assay: [35S]TBPS displacement from rat brain membranes; conditions: comparison of IC50 values
tadpoles [4] = assay: Tadpole loss of righting reflex; format: in vivo; conditions: for EC50: read-out: Tadpole LSR EC50; for tadpole LRR EC50: loss of righting reflex, None = no effect at 10 μM; for tadpole LRR EC50 / Tadpole LSR EC50: ± SEM; for Tadpole LSR EC50: loss of swimming reflex, None = all animals had a swimming response at 10 μM test compound
tadpoles [5] = conditions: cited from earlier work
mice [6] = conditions: tail vein injection, previously found ref 15, cited from earlier work

CO[C@H]1[C@H]2CC[C@H]3[C@@H]4CC(=O)C[C@]4(C)CC[C@@H]3[C@]2(C)CC[C@@H]1O (single isomer, unassigned) [ent-9, (3β,4α,5β,8α,9β,10α,13α,14β)-3-Hydroxy-4-methoxyandrostan-16-one]
OT long, mean duration of the longest-lived intracluster open time component [1]: 17.7 ± 6.6 ms | closed time, first listed component, duration ([1]; sample patch of Figure 3): 0.24 ms | closed time, first listed component, fraction ([1]; sample patch of Figure 3): 67% | closed time, second listed component, fraction ([1]; sample patch of Figure 3): 28% | closed time, third listed component, duration ([1]; sample patch of Figure 3): 14.3 ms | closed time, third listed component, fraction ([1]; sample patch of Figure 3): 6% | open time, first listed component, duration ([1]; sample patch of Figure 3): 0.80 ms | open time, first listed component, fraction ([1]; sample patch of Figure 3): 52% | open time, second listed component, duration ([1]; sample patch of Figure 3): 30.3 ms | open time, second listed component, fraction ([1]; sample patch of Figure 3): 48% | duration of LRR in mice (mice [2]; 2 mg/kg (threshold dose)): about 1 min | duration of LRR in mice (mice [2]; 4 mg/kg): about 5 min | duration of LRR in mice (mice [2]; 8 mg/kg): about 9 min | threshold dose for LRR in mice (mice [2]): 2 mg/kg

CO[C@H]1C[C@@]2(C)[C@@H](CC[C@@H]3[C@@H]2CC[C@]2(C)C(=O)CC[C@@H]32)C[C@@H]1O [compound 2, (2β,3α,5α)-3-Hydroxy-2-methoxyandrostan-17-one]
fold decrease in [35S]TBPS displacement potency relative to steroid 1 [3]: about five | EC50 (tadpoles [4]): > 10 µM

O=C1C[C@@H]2CC[C@H]3[C@@H](CC[C@@H]4C[C@@H](O)CC[C@H]43)[C@@H]2C1 (single isomer, unassigned) [ent-12, (3β,5β,8α,9β,10α,13α,14β)-3-Hydroxygonan-16-one]
OT long, mean duration of the longest-lived intracluster open time component [1]: 11.5 ± 3.3 ms | closed time, first listed component, duration ([1]; sample patch of Figure 3): 0.25 ms | closed time, first listed component, fraction ([1]; sample patch of Figure 3): 54% | closed time, second listed component, duration ([1]; sample patch of Figure 3): 2.0 ms | closed time, second listed component, fraction ([1]; sample patch of Figure 3): 24% | closed time, third listed component, duration ([1]; sample patch of Figure 3): 27.8 ms | closed time, third listed component, fraction ([1]; sample patch of Figure 3): 22% | open time, first listed component, duration ([1]; sample patch of Figure 3): 0.29 ms | open time, first listed component, fraction ([1]; sample patch of Figure 3): 29% | open time, second listed component, duration ([1]; sample patch of Figure 3): 2.1 ms | open time, second listed component, fraction ([1]; sample patch of Figure 3): 23% | open time, third listed component, duration ([1]; sample patch of Figure 3): 13.2 ms | open time, third listed component, fraction ([1]; sample patch of Figure 3): 48% | tadpole LRR EC50 (tadpoles [4]): neither LRR nor LSR and None | Tadpole LSR EC50 (tadpoles [4]): neither LRR nor LSR and None

C[C@]12CC[C@@H](O)C[C@@H]1CC[C@@H]1[C@@H]2CC[C@]2(C)C(=O)CC[C@@H]12 [compound 1, Androsterone]
EC50 (tadpoles [5]; read-out: tadpole LRR EC50, loss of righting reflex, literature values ref 9): 3.38 ± 0.9 µM

CC(=O)[C@H]1CC[C@H]2[C@@H]3CC[C@H]4C[C@H](O)CC[C@]4(C)[C@H]3CC[C@]12C [compound 5, allopregnanolone]
EC50 (tadpoles [5]; read-out: Tadpole LSR EC50, loss of swimming reflex, literature values ref 46): 5.5 ± 0.5 µM | EC50 (tadpoles [5]; read-out: tadpole LRR EC50, loss of righting reflex, literature values ref 46): 0.42 ± 0.04 µM

C[C@]12CC[C@@H](O)C[C@@H]1CC[C@@H]1[C@@H]2C(=O)C[C@]2(C)/C(=C\C#N)CC[C@@H]12 [compound 4, [3α,5α,17(20)Z]-3-Hydroxy-11-oxopregn-17(20)-ene-21-nitrile]
EC50 (tadpoles [5]; read-out: Tadpole LSR EC50, loss of swimming reflex, literature values ref 15): 5.48 ± 0.2 µM | EC50 (tadpoles [5]; read-out: tadpole LRR EC50, loss of righting reflex, literature values ref 15): 1.44 ± 0.2 µM

CO[C@@H]1C[C@]2(C)[C@H](CC[C@H]3[C@@H]4CC(=O)C[C@]4(C)CC[C@@H]32)C[C@H]1O (single isomer, unassigned) [ent-8, (2α,3β,5β,8α,9β,10α,13α,14β)-3-Hydroxy-2-methoxyandrostan-16-one]
fold decrease in [35S]TBPS displacement potency relative to ent-7 [3]: about 37 fold | fold higher tadpole LRR EC50 relative to ent-7 (tadpoles [4]; comparison of EC50 values): ~ five | fold higher tadpole LSR EC50 relative to ent-7 (tadpoles [4]; comparison of EC50 values): ~ five

CC(=O)[C@H]1CC[C@H]2[C@@H]3CC[C@H]4C[C@H](O)CC[C@]4(C)[C@H]3C(=O)C[C@]12C [compound 6, alphaxalone]
EC50 (tadpoles [5]; read-out: Tadpole LSR EC50, loss of swimming reflex, literature values ref 48): 5.48 ± 0.11 µM | EC50 (tadpoles [5]; read-out: tadpole LRR EC50, loss of righting reflex, literature values ref 48): 1.12 ± 0.14 µM | duration of LRR in mice (mice [2]; 16 mg/kg): about 4 min | duration of LRR in mice (mice [6]; 8 mg/kg): less than 1 min | threshold dose for LRR in mice (mice [6]): 8 mg/kg

CO[C@@H]1C[C@]2(C)[C@H](CC[C@@H]3[C@@H]2CC[C@@]2(C)C(=O)CC[C@@H]32)C[C@H]1O (single isomer, unassigned) [ent-2, (2α,3β,5β,8α,9β,10α,13α,14β)-3-Hydroxy-2-methoxyandrostan-17-one]
fold decrease in [35S]TBPS displacement potency relative to ent-1 [3]: about 21 fold | EC50 (tadpoles [4]): > 10 µM

C[C@@]12CC[C@H]3[C@@H](CC[C@@H]4C[C@@H](O)CC[C@]43C)[C@@H]1CC(=O)C2 (single isomer, unassigned) [ent-7, (3β,5β,8α,9β,10α,13α,14β)-3-Hydroxyandrostan-16-one]
fold increase in [35S]TBPS displacement potency relative to ent-1 [3]: about four | OT long, mean duration of the longest-lived intracluster open time component [1]: 12.4 ± 3.4 ms | closed time, first listed component, duration ([1]; sample patch of Figure 3): 0.27 ms | closed time, first listed component, fraction ([1]; sample patch of Figure 3): 71% | closed time, second listed component, duration ([1]; sample patch of Figure 3): 2.1 ms | closed time, second listed component, fraction ([1]; sample patch of Figure 3): 24% | closed time, third listed component, duration ([1]; sample patch of Figure 3): 25.0 ms | closed time, third listed component, fraction ([1]; sample patch of Figure 3): 5% | open time, first listed component, duration ([1]; sample patch of Figure 3): 0.64 ms | open time, first listed component, fraction ([1]; sample patch of Figure 3): 39% | open time, second listed component, duration ([1]; sample patch of Figure 3): 10.9 ms | open time, second listed component, fraction ([1]; sample patch of Figure 3): 61% | fold lower tadpole LRR EC50 relative to ent-1 (tadpoles [4]; comparison of EC50 values): ~ three | fold lower tadpole LSR EC50 relative to ent-1 (tadpoles [4]; comparison of EC50 values): ~ three | duration of LRR in mice (mice [2]; 8 mg/kg): about 3 min | duration of LRR in mice (mice [2]; 16 mg/kg): about 7 min

CO[C@H]1[C@H](O)CC[C@]2(C)[C@H]3CC[C@]4(C)C(=O)CC[C@H]4[C@@H]3CC[C@@H]12 [compound 3, (3α,4β,5α)-3-Hydroxy-4-methoxyandrostan-17-one]
tadpole LRR EC50 (tadpoles [4]): None | Tadpole LSR EC50 (tadpoles [4]): None
